HNF4A DNA FP: change in binding of human HNF4A to DNA, primary screen, biochemical, fluorescence polarization, FITC-DNA | activity change, % at 10 µM | AID 1224865, 2016 | Hepatocyte nuclear factor 4-alpha (Homo sapiens), P41235 | 1 h | actives 0.3% (n = 360,000); in the data active means activity change above about 30%, passing the limit was not always enough
NR1D1 modulator: modulators of Rev-erb alpha DNA binding, primary screen, biochemical, FITC-DNA, fluorescence polarization, uHTS; Nuclear receptor subfamily 1 group D member 1 (Homo sapiens), P20393; activity, % at 10 µM; actives 0.79% (n = 370,000); Rev-erbα–FITC-DNA binding, 90 min;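 active means activity above about 14%, limit read from the data; passing the limit was not always enough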;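 further: 0% = DMSO wells with 35 nM protein and 100% = DMSO wells with 750 nM protein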
CSN deneddyl inh: inhibitors of CSN-mediated cullin deneddylation, primary screen, biochemical, fluorescence polarization, uHTS | COP9 signalosome complex subunit 5 (Homo sapiens), Q92905 | Purified CSN, SCF-Nedd8-OG deneddylation | inhibition, % at 12.5 µM | actives 0.38% (n = 360,000) | AID 651999, 2013;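 active means pattern-corrected inhibition above about 35%, with an unprinted fluorescence ratio check between 0.5 and 1.5, limit read from the data, passing the limit was not always enough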;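 further: 0% = enzyme with substrate and 100% = substrate without enzyme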
Target sequence (Q92905 whole entry, looked up, one chain of several): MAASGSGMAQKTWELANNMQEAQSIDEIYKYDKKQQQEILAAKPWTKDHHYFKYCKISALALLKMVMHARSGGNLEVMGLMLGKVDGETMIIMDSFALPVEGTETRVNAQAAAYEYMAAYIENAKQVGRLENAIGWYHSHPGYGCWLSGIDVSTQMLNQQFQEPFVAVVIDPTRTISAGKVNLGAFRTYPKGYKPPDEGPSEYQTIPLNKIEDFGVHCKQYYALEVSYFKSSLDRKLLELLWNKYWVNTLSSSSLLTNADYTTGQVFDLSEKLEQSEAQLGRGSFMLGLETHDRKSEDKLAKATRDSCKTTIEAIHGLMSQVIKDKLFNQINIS
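Assay system: purified human Csn5 enzyme expressed in HEK293T cells; Input: 0.24 nM Csn5 enzyme, final concentration; Reagent: 10 nM SCFSkp2-Nedd8OG; Compound dosing: 12.5 µM single point; Times: reaction 90 min, room temperature; Technique: fluorescence polarization readout.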
aDG glyco up: activators of alpha-DG glycosylation, primary screen, uHTS, Pro5-aDG cells, AlphaScreen; alpha-DG glycosylation AlphaScreen (IIH6); 0% Pro5, 100% B10-LARGE cell signal; actives 0.22% (n = 360,000); activation, % at 10 µM;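 active means activation of at least 8% versus controls, or a plate z-score of at least 8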;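 further: Pro5 are CHO cells carrying HIG-tagged alpha-DG that lacks glycosylation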
NR1D1 mod conf: modulators of Rev-erb alpha DNA binding, confirmation, biochemical, FITC-DNA, fluorescence polarization, single point. shares compounds with NR1D1 modulator. 90 min. activation, % at 25 µM. actives 61% (n = 3,000). AID 1259319, 2017;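 active means activation at or above a set limit, or at least 3 SD above the negative control mean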;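 further: 0% = 35 nM protein with DMSO and 100% = 750 nM protein high control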
RORg DNA counter: modulation of RORgamma DNA binding, dose response, counter-screen for Rev-erb alpha modulator project, biochemical, fluorescence polarization, FITC-DNA; actives 8% (n = 910); purified RORgamma protein-FITC-DNA binding; shares compounds with NR1D1 modulator; IC50, µM;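 active means Compounds whose fitted half-maximal concentration for disrupting protein-DNA binding is below 10 micromolar; the record names Rev-erb in its text, so the target is in doubt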
* marks the source's active call; other numbers are inactive results; i = inactive; . = no result given. Only some compounds are listed: those with a hit (about 1.5% of all), similar ones and a draw of the others.

SMILES	HNF4A DNA FP	NR1D1 modulator	CSN deneddyl inh	aDG glyco up	NR1D1 mod conf	others
O=C(Nc1ccccc1)OCCN1CCCC12CCC(c1ccccc1)CC2 (stereo not drawn)	.	-5.7	.	.	.
CCCCN1C(=O)/C(=C/C=C2\Oc3ccccc3N2CC)SC1=S	116.5	15.5*	5.6	0.3	62.3*	RORg DNA counter=i
CCc1ccc(NC(=O)CSc2nnc(-c3n[nH]c4ccccc34)n2-c2ccccc2)cc1	3.5	33.8*	-14.4	0.0	38.1*	RORg DNA counter=>40
COc1ccc(CCNC(=O)CSc2nc(N)c(C#N)c(-c3cccs3)c2C#N)cc1OC	-1.9	37.3*	-5.9	0.1	22.9*
COc1ccc(-c2nc3c4ccccc4ccn3c2C=O)cc1	1.2	53.4*	4.6	0.3	93.1*	RORg DNA counter=>40
COc1ccc(C(=O)CSc2nnc3ccc(-c4ccccn4)nn23)cc1	0.3	51.7*	-1.9	0.1	18.9*
CCOC(=O)/C=C1/SCC(=O)N1CCOc1cccc(Br)c1	-1.0	23.7*	-1.9	0.8	11.9*
CC1CCCN(C(=O)c2ccc3c(=O)n4nc(Nc5ccccc5)sc4nc3c2)C1 (stereo not drawn)	-2.9	-7.1	2.8	-0.2	.
CCN(CC(=O)Nc1ccccc1C(F)(F)F)C(=O)CCc1nc2sc3c(c2c(=O)[nH]1)CCCC3	0.6	20.3*	13.2	0.1	0.1
OC(c1ccccc1)(c1ccccc1)C1CCN(CCCOc2ccc(OC(F)(F)F)cc2)CC1	.	2.2	.	.	.
OCC1OC(Oc2cccc3ccccc23)C(O)C(O)C1O (stereo not drawn)	1.5	26.4*	5.1	0.1	-2.7
O=c1c2cc3cc(Cl)ccc3nc2ncn1CCc1c[nH]c2ccccc12	.	6.0	.	.	.
Cc1ccccc1OCC(=O)Nc1ccccc1N1CCCCC1	-0.7	16.7*	2.8	0.1	16.6
O=C(Nc1cccc(C(F)(F)F)c1)c1cc(Br)cc2c1OCC2	2.6	28.4*	-2.4	0.1	30.5*	RORg DNA counter=4.46*
Cc1cccc(OCC(=O)Nc2ccccc2N2CCCC2)c1C	-1.1	-2.3	-3.0	-0.4	.
CCN(CC)C(=O)CSc1nc(-c2cccs2)cc(-c2cccs2)c1C#N	1.6	7.1	-2.2	-0.2	.
COc1cccc(/C=C/C(=O)OCC(=O)c2ccc(S(=O)(=O)N3CCCCC3)cc2)c1OC	2.1	5.9	-1.9	-0.2	.
CN(C)C=Nc1nc2c(Br)ccc(Br)c2cc1C(=O)NCC(C)(C)C	.	23.2*	.	.	40.0*	RORg DNA counter=>40
O=C(N=C1N(Cc2ccccc2)C[C@]2(C=C3CCCCC3n3c(=O)n(-c4ccccc4)c(=O)n32)N1C(=O)OCc1ccccc1)c1ccccc1 (stereo partly drawn)	.	8.5	.	.	.
CCOC(=O)N1CCN(C(=O)C[C@H]2C(=O)N(CCCOC)C3=CCCC[C@@]32C(=O)OCC)CC1	.	0.2	.	.	.
COc1ccc(C(=O)NNC(=O)C(Cc2ccc(O)cc2)NC(=O)c2ccccc2NC(=O)c2ccc(OC)cc2)cc1 (stereo not drawn)	-1.8	44.9*	0.0	0.2	35.9*	RORg DNA counter=>40
CC1(C)OC(=O)C(=Cc2ccc(-c3ccc(Cl)c(C(=O)O)c3)o2)C(=O)O1	-3.1	-4.3	9.6	-0.5	.
N#CCC[C@H]1CC[C@]2(CCCN(Cc3ccc(Br)cc3)C2)O1	.	-0.5	.	.	.
COC(=O)c1c(NC2=NS(=O)(=O)c3ccccc32)sc2c1CCC(C(C)(C)C)C2 (stereo not drawn)	4.4	29.5*	3.4	0.0	18.7*
CCc1ccc2c(COC(=O)CNS(=O)(=O)c3ccc(NC(C)=O)cc3)cc(=O)oc2c1	3.0	3.8	1.2	-0.2	.
SMILES	HNF4A DNA FP	NR1D1 modulator	CSN deneddyl inh	aDG glyco up	NR1D1 mod conf	others
CCOc1ccc(-n2c([S-])c(C(=O)Nc3ccc(S(=O)(=O)N4CCOCC4)cc3)[n+]3cc(C(N)=O)ccc23)cc1	3.4	90.6*	5.3	-0.2	42.5*	RORg DNA counter=>40
CCCn1c(=S)[nH]c2cc(C(=O)NCc3ccccc3OC)ccc2c1=O	-0.5	36.4*	0.4	-0.1	26.6*
N#Cc1c(-c2ccccc2)cc(-c2ccccc2)nc1SCc1nnc(-c2ccccc2)o1	-3.4	49.7*	8.6	0.1	24.0*
COc1ccccc1/C=C/C=N/NC(=O)c1ccccn1	4.9	3.4	6.0	-0.3	.
COc1cc2c(cc1OC)C1(Nc3c-2c(-c2ccccc2)nn3-c2ccccc2)C(=O)Nc2ccccc21 (stereo not drawn)	8.4	-0.6	0.1	0.6	.
CCc1nc(SCC(=O)NCCc2ccccc2)c2oc3ccccc3c2n1	3.2	62.2*	1.4	1.7	69.4*	RORg DNA counter=>40
O=c1[nH]c(/C=C/c2cccc3ccccc23)nc2ccccc12	17.7	60.2*	4.1	-0.5	25.4*
COc1cccc(CNC(=O)c2nnn(CC(=O)Nc3ccc(Br)cc3)c2N)c1	4.2	19.3*	0.5	-0.2	5.7
Cc1ccc(S(=O)(=O)N2CCCC2C(c2ccccc2O)c2cn(C)c3ccccc23)cc1 (stereo not drawn)	.	0.5	.	.	.
Cn1cc(/C=C/c2cc[n+](C)cc2)c2cc(Cl)ccc21	93.0	164.8*	0.1	-0.1	139.7*	RORg DNA counter=>40
COC(=O)c1cc(C(c2ccccc2O)C2CCCO2)n2cccc(C(C)(C)C)c12 (stereo not drawn)	.	-10.4	.	.	.
CCOC(=O)CC[C@@H]1CC[C@]2(CCCN(C(=O)c3cccnc3)C2)O1	.	0.7	.	.	.
COc1ccc(/C=C2\SC(=S)N(C(Cc3ccccc3)C(=O)O)C2=O)cc1 (stereo not drawn)	-0.2	-2.4	-15.8	-0.2	.
S=C(NCc1ccccc1)Nc1cccc2cnccc12	5.0	2.2	2.7	1.7	.
O=C(Nc1nc2ccsc2c(=O)s1)c1ccc(Cl)cc1	12.6	109.7*	108.1	0.3	44.0*	RORg DNA counter=>40
O=C(COC(=O)/C=C/c1ccc(Br)o1)Nc1ccc2[nH]c(=O)[nH]c2c1	-46.4	-3.5	39.4	0.1	.
Cc1ccc(O)c(C2=NCCNC(C(F)(F)F)=C2)c1	4.0	3.6	-4.9	-0.1	.
Cc1cc(NC(=O)c2ccccc2F)nc2c1c(=O)oc1ccccc12	1.3	31.8*	11.1	-0.3	5.2
CCOC(=O)C1=CCN(S(=O)(=O)c2cccc(Cl)c2)C1c1cccc(Cl)c1 (stereo not drawn)	.	-5.6	.	.	.
NS(=O)(=O)c1ccc(CCNC(=O)c2cc(-c3ccc(Br)cc3)nc3ccccc23)cc1	1.4	16.7	4.3	-0.2	.
CCOC(=O)CC(=O)CSc1nc(-c2ccccc2)cc(-c2ccccc2)c1C#N	6.8	18.3	1.9	0.4	.

Screening results (PubChem BioAssay)
